In ChEMBL document CHEMBL5338787, “Discovery of Novel Bruton's Tyrosine Kinase PROTACs with Enhanced Selectivity and Cellular Efficacy” (J Med Chem, 2023):
Active and inactive are the calls of the source. The calls are words filed in the database; no cut-off is given here.

Key:
MINO [1] = experiment: Induction of apoptosis in human MINO cells measured after 48 hrs by Annexin-V/propidium iodide staining based flow cytometric analysis; format: functional, cell-based; conditions: dose 0.15-3000 nM
Procedure, shortened: (§1)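 Cells plated at 2 × 10^6 per well and treated 48 h at 3,000–0.15 nM (3-fold dilutions) or 1% DMSO. Harvested, washed in cold PBS, stained with Annexin V Alexa Fluor 488/propidium iodide, analysed by flow cytometry for % live, apoptotic and necrotic cells. Mean of two independent experiments.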

[2] = molecular target: T1, Protein cereblon/Tyrosine-protein kinase BTK (Homo sapiens, UniProt Q06187+Q96SW2); experiment: PROTAC activity at BTK/CRBN protein protein interaction in human Ramos cell assessed as degradation of BTK incubated at 111 nM for 17 hrs in presence of -iberdomide at 20 uM measured by Western blot analysis
TMD8 [3] = experiment: Induction of apoptosis in human TMD8 cells measured after 48 hrs by Annexin-V/propidium iodide staining based flow cytometric analysis; format: functional, cell-based; conditions: dose 0.15-3000 nM; procedure, shortened: as §1
TMD8 [4] = experiment: Induction of apoptosis in human TMD8 cells assessed as downregulation in Mcl-1 level measured at 0.15 to 3000 nM after 48 hrs by Western blot analysis; format: functional, cell-based; conditions: dose 0.15-3000 nM
Procedure, shortened: (§2)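 TMD8 or Mino cells (2 × 10^6 per well) exposed 48 h to 3000–0.15 nM (3-fold dilution) or 1% DMSO. Lysates BCA-normalised, 8–30 μg per lane on 4–20% Tris-glycine gels, transferred to nitrocellulose, probed with antibodies, HRP chemiluminescence detection and densitometry. Representative of two independent experiments.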

[5] = molecular target: Tyrosine-protein kinase BTK (Homo sapiens, UniProt Q06187); experiment: Binding affinity to full length BTK (unknown origin) assessed as dissociation constant measured at 37 degree C by TR-FRET assay
Protein cereblon = Protein cereblon (Homo sapiens, UniProt Q96SW2); experiment: Inhibition of CRBN in HEK293 cells using NanoGlo substrate incubated for 2 hrs by NanoBRET assay; format: cell-based
[6] = molecular target: T1, Protein cereblon/Tyrosine-protein kinase BTK; experiment: PROTAC activity at BTK/CRBN protein protein interaction in human Ramos cell assessed as degradation of BTK incubated at 111 nM for 17 hrs in presence of GDC-0853 at 1 uM measured by Western blot analysis; format: cell-based
TMD8 [7] = experiment: Induction of apoptosis in human TMD8 cells assessed as decrease in caspase 3 level measured after 48 hrs by Western blot analysis; format: functional, cell-based; conditions: dose 0.15-3000 nM; procedure, shortened: as §2
TMD8 [8] = experiment: Induction of apoptosis in human TMD8 cells assessed as decrease in PARP level measured after 48 hrs by Western blot analysis; format: functional, cell-based; conditions: dose 0.15-3000 nM; procedure, shortened: as §2
MINO [9] = experiment: Induction of apoptosis in human MINO cells at 333 nM for 48 hrs by Annexin-V/propidium iodide staining based flow cytometric analysis; format: functional, cell-based; procedure, shortened: as §1
MINO [10] = experiment: Induction of apoptosis in human MINO cells assessed as decrease in caspase 3 level measured after 48 hrs by Western blot analysis; format: functional, cell-based; conditions: dose 0.15-3000 nM; procedure, shortened: as §2
[11] = molecular target: T2, Tyrosine-protein kinase BAZ1B (Homo sapiens) (UniProt Q9UIG0); experiment: Degradation of BAZ1B in human TMD8 cells by measuring protein level at 111 nM for 6 hrs using label free proteomic analysis; format: cell-based
T2 sequence (whole entry): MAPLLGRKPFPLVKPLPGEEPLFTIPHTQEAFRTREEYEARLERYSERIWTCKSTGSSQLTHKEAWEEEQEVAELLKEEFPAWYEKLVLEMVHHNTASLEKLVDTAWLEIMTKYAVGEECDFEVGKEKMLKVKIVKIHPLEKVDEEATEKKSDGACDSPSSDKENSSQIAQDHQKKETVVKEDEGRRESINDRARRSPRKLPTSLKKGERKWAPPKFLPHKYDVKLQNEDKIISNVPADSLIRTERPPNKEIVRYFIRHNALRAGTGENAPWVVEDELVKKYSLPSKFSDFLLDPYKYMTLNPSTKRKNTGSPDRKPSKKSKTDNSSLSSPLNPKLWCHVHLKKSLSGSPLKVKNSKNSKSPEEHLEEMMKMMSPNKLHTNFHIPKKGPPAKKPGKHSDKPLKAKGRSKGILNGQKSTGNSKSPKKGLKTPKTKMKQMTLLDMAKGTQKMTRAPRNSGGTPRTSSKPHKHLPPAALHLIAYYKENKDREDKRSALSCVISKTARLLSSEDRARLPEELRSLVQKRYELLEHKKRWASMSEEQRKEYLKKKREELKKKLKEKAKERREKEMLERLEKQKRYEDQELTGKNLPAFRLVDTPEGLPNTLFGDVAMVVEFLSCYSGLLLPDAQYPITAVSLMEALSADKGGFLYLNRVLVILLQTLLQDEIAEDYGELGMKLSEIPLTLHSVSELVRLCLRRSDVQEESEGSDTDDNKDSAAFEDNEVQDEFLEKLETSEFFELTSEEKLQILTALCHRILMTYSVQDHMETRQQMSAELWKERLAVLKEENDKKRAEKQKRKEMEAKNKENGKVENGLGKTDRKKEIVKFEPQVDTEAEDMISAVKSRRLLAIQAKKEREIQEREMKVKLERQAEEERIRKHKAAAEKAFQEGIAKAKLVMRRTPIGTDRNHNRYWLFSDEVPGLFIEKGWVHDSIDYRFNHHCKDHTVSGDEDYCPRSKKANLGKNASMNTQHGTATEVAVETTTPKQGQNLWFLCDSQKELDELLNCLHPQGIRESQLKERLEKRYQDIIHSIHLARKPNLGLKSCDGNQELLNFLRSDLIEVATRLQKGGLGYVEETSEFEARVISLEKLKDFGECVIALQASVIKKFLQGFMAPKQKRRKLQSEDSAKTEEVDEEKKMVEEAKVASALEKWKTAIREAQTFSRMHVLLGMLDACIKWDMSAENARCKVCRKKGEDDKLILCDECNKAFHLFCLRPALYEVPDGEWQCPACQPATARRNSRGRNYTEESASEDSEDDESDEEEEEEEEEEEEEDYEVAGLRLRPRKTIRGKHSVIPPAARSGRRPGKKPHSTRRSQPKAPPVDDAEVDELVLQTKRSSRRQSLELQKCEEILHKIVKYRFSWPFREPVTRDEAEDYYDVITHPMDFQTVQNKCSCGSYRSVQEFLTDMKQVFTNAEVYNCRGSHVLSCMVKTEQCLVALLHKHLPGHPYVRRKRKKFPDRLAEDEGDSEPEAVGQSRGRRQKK
Procedure, shortened: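 TMD8 cells (2 × 10^6) given 111 nM or DMSO for 6 h in duplicate. Lysed in 5% SDS/50 mM TEAB pH 8.5. 200 μg protein reduced (10 mM DTT, 55 °C, 30 min), alkylated (50 mM iodoacetamide), S-Trap processed, then LC-MS/MS. Label-free matched-peptide quantitation against DMSO, human UniProt; Benjamini–Hochberg-corrected p-values.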

TMD8 [12] = experiment: Induction of apoptosis in human TMD8 cells assessed as downregulation in Bcl-2 level measured at 0.15 to 3000 nM after 48 hrs by Western blot analysis; format: functional, cell-based; conditions: dose 0.15-3000 nM; procedure, shortened: as §2
MINO [13] = experiment: Induction of apoptosis in human MINO cells assessed as downregulation in Mcl-1 level measured at 0.15 to 3000 nM after 48 hrs by Western blot analysis; format: functional, cell-based; conditions: dose 0.15-3000 nM; procedure, shortened: as §2
[14] = Cytotoxicity against human MINO cells incubated for 48 hrs by celltitre glo 2.0 assay; format: functional, cell-based

T1 sequence (Q06187 2-659 limits assumed): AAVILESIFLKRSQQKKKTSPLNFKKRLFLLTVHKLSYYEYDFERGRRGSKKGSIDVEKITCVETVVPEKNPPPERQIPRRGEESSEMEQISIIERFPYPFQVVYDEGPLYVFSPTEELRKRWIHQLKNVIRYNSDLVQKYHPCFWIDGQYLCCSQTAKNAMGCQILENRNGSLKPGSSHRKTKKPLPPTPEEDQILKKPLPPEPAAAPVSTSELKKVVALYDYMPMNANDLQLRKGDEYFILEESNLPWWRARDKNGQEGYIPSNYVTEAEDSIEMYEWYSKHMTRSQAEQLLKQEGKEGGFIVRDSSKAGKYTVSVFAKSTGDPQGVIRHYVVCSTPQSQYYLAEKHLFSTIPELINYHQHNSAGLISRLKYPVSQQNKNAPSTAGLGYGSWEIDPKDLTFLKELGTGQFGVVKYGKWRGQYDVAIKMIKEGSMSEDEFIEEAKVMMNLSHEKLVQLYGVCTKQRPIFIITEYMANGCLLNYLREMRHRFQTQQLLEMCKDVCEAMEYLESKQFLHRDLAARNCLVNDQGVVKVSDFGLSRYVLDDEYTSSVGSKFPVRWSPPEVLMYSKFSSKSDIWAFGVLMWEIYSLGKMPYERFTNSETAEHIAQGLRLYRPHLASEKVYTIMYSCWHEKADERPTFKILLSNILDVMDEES
T1 sequence (Q96SW2 whole entry partner): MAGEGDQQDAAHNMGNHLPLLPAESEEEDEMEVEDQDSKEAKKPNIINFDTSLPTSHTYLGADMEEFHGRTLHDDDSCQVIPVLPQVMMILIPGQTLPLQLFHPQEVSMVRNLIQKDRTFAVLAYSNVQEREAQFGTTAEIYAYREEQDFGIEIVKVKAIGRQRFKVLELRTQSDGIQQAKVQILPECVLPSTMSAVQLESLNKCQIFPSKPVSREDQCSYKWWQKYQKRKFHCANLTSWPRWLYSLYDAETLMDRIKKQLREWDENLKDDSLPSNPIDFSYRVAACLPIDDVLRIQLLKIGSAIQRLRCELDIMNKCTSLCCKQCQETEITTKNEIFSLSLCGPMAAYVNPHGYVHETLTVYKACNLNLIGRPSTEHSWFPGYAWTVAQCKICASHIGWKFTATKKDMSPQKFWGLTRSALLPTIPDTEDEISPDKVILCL
Sequence of Tyrosine-protein kinase BTK (Q06187 whole entry): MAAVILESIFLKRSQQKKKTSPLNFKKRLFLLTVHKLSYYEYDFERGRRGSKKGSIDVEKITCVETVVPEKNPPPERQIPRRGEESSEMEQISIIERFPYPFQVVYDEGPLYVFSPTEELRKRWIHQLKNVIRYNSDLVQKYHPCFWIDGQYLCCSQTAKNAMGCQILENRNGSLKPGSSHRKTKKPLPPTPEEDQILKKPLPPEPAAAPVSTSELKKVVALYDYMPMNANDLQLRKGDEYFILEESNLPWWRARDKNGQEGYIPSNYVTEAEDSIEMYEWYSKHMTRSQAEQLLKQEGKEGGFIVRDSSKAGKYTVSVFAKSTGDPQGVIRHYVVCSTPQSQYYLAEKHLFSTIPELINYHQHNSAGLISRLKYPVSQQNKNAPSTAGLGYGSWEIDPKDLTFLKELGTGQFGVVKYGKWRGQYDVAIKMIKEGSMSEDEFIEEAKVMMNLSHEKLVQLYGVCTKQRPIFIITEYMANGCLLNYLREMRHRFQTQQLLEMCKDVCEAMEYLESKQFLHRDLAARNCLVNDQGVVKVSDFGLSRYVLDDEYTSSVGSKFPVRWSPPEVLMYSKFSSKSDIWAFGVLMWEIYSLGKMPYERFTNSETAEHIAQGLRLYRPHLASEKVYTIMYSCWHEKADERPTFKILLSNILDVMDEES
Sequence of Protein cereblon (Q96SW2 whole entry): as the sequence (Q96SW2 whole entry partner) above

Row | SMILES | Activity (MINO [1]) | Activity [2] | Activity (TMD8 [3]) | Activity (TMD8 [4]) | Kd [5] | IC50 (Protein cereblon) | Activity [6] | Activity (TMD8 [7]) | Activity (TMD8 [8]) | Activity (MINO [9]) | Activity (MINO [10]) | Activity [11] | Activity (TMD8 [12]) | Activity (MINO [13]) | IC50 [14]
1 | C[C@H]1CN(C(=O)CNc2cccc3c2C(=O)N(C2CCC(=O)NC2=O)C3=O)CCN1c1ccc(Nc2cc(-c3ccnc(N4CCn5c(cc6c5CC(C)(C)C6)C4=O)c3CO)cn(C)c2=O)nc1 (stereo partly specified) | Dose-Dependent Effect | inactive | Dose-Dependent Effect | Active | 2.28 nM | 107 nM | inactive | Active | Active | Active | Active | inactive | Active | Active | 2.2 nM
2 | C[C@H]1CN(C(=O)COc2cccc3c2C(=O)N(C2CCC(=O)NC2=O)C3=O)CCN1c1ccc(Nc2cc(-c3ccnc(N4CCn5c(cc6c5CC(C)(C)C6)C4=O)c3CO)cn(C)c2=O)nc1 (stereo partly specified) |  |  |  |  |  |  |  |  |  |  |  | inactive |  |  | 
